Measured values collected from several papers.
Each line is one published result; the experiments were not run side by side.
Medium: plasma
Route: intravenous

O=C(Nc1cc(F)c(F)c(F)c1)c1ccc(F)c(S(=O)(=O)NCc2cccc(B(O)O)c2)c1 — Vd (male Sprague-Dawley rat; 2 mg/kg): 11 L/kg
CCOC(=O)[C@@]12C[C@@H]1[C@@H](n1ccc3c(NC)nc(C#Cc4ccc(Cl)s4)nc31)[C@H](O)[C@@H]2O — Vd (male Sprague-Dawley rat; 0.5 mg/kg): 33.8 L/kg
Cc1noc(-c2cc3cc(-c4nc(C(=O)NCc5ccncc5)[nH]c4C)ccc3[nH]2)n1 — Vd (Sprague-Dawley rat; 1 mg/kg): 1.5 L/kg
COc1ccc2c(Cc3ccccc3F)c3[n+](cc2c1OC)CCc1cc2c(cc1-3)OCO2.[Br-] — Vd (rat; 5 mg/kg): 71.8 L/kg
CCCC[C@@H]1NC(=O)[C@H](Cc2ccc(O)cc2)NC(=O)[C@@H]2CCCN2C(=O)[C@H](CC(=O)O)NC(=O)[C@H](C)NC(=O)[C@H](Cc2ccccc2)NC(=O)[C@@H]2CSCCC(=O)N3CN(CN(C3)C(=O)CCSC[C@@H](C(=O)N[C@@H](C)C(N)=O)NC1=O)C(=O)CCSC[C@H](NC(C)=O)C(=O)N[C@@H](CC(C)(C)C)C(=O)N1CCC[C@H]1C(=O)N[C@@H](CCC(=O)O)C(=O)N[C@H](CCCCNC(=O)CCc1cn(CCOCCOCCOCCOCCOCCOCCOCCOCCOCCOCCNC(=O)c3cc(C(=O)NCCOCCOCCOCCOCCOCCOCCOCCOCCOCCOCCn4cc(CCC(=O)NCCCC[C@H]5NC(=O)[C@H](CCC(=O)O)NC(=O)[C@@H]6CCCN6C(=O)[C@H](CC(C)(C)C)NC(=O)[C@@H](NC(C)=O)CSCCC(=O)N6CN7CN(C6)C(=O)CCSC[C@H](NC(=O)[C@H](Cc6ccc(O)cc6)NC(=O)[C@@H]6CCCN6C5=O)C(=O)N[C@@H](Cc5ccccc5)C(=O)N[C@@H](C)C(=O)N[C@@H](CC(=O)O)C(=O)N5CCC[C@H]5C(=O)N[C@@H](Cc5ccc(O)cc5)C(=O)N[C@@H](CCCC)C(=O)N[C@H](C(=O)N[C@@H](C)C(N)=O)CSCCC7=O)nn4)cc(C(=O)NCCOCCOCCOCCOCCOCCOCCOCCOCCOCCOCCn4cc(CCC(=O)N[C@H]5CSCCC(=O)N6CN7CN(C6)C(=O)CCSC[C@H](NC(=O)[C@@H](CC(=O)O)NC(=O)[C@H](Cc6cccc8ccccc68)NC(=O)[C@@H]6CCCN6C5=O)C(=O)N[C@@H](CCSC)C(=O)N[C@@H](CCCCNC(=N)N)C(=O)N[C@@H](CC(=O)O)C(=O)N[C@@H](Cc5c[nH]c6ccccc56)C(=O)N[C@@H](CO)C(=O)N[C@@H]([C@@H](C)O)C(=O)N5CCC[C@H]5C(=O)N5C[C@H](O)C[C@H]5C(=O)N[C@@H](Cc5c[nH]c6ccccc56)C(=O)N[C@H](C(N)=O)CSCCC7=O)nn4)c3)nn1)C(=O)N1CCC[C@H]1C(=O)N[C@@H](Cc1ccc(O)cc1)C(=O)N2 — Vd (rat; 2 mg/kg): 1 L/kg
COc1cc(F)ccc1-c1ncnc(Nc2cccc(C[S@](C)(=N)=O)c2)n1 — Vd (male Wistar rat): 1 L/kg
Cc1nc(Nc2ncc(C(=O)Nc3c(C)cccc3Cl)s2)cc(N2CCN(CCO)CC2)n1 — Vd (female Sprague-Dawley rat; 5 mg/kg): 4.6 L
C=CC(=O)Nc1cc(Nc2nccc(Nc3cc(Cl)c(F)cc3C(C)(C)O)n2)c(OC)cc1N1CC[C@@H](N(C)C)C1 — Vd (Wistar rat; 3 mg/kg): 13.6 L/kg
Oc1c(-n2ccnn2)cnn1-c1cc(N2CCOCC2)ncn1 — Vd (male rat; 5 mg/kg): 0.62 L/kg
CCc1cc(C(=O)NC)c2nccc(N3CCc4c(cc(Cn5ccnc5)cc4-c4cn(C)nc4C(F)(F)F)C3=O)c2c1 — Vd (male Sprague-Dawley rat; 3 mg/kg): 1 L/kg
CCCCCCCCCCCCCCCc1ccc(CP(=O)(O)O)cc1 — Vd (male Sprague-Dawley rat; 5.8 mg/kg): 3.9 L/kg
CCCC[C@@H]1NC(=O)[C@H](Cc2ccc(O)cc2)NC(=O)[C@@H]2CCCN2C(=O)[C@H](CC(=O)O)NC(=O)[C@H](C)NC(=O)[C@H](Cc2ccccc2)NC(=O)[C@@H]2CSCCC(=O)N3CN(CN(C3)C(=O)CCSC[C@@H](C(=O)N[C@@H](CNC(=O)CCOCCOCCOCCOCCOCCOCCOCCOCCOCCOCCOCCOCCn3cc(CCC(=O)NCCC(=O)N(C)CC(=O)N(C)CC(=O)N(C)CC(=O)N(C)CC(=O)N(C)CC(=O)N(C)CC(=O)N(C)CC(=O)N(C)CC(=O)N(C)CC(=O)N(C)CC(=O)N[C@H]4CSCCC(=O)N5CN6CN(C5)C(=O)CCSC[C@H](NC(=O)[C@@H](CC(=O)O)NC(=O)[C@H](Cc5cccc7ccccc57)NC(=O)[C@@H]5CCCN5C4=O)C(=O)N[C@@H](CCSC)C(=O)N[C@@H](CCCCNC(=N)N)C(=O)N[C@@H](CC(=O)O)C(=O)N[C@@H](Cc4c[nH]c5ccccc45)C(=O)N[C@@H](CO)C(=O)N[C@@H]([C@@H](C)O)C(=O)N4CCC[C@H]4C(=O)N4C[C@H](O)C[C@H]4C(=O)N[C@@H](Cc4c[nH]c5ccccc45)C(=O)N[C@H](C(N)=O)CSCCC6=O)nn3)C(N)=O)NC1=O)C(=O)CCSC[C@H](NC(C)=O)C(=O)N[C@@H](CC(C)(C)C)C(=O)N1CCC[C@H]1C(=O)N[C@@H](CCC(=O)O)C(=O)N[C@H](C)C(=O)N1CCC[C@H]1C(=O)N[C@@H](Cc1ccc(O)cc1)C(=O)N2 — Vd (rat; 2 mg/kg): 0.46 L/kg
CN1CCC(COc2cnc(-c3cccc(Cn4nc(-c5cccc(C#N)c5)ccc4=O)c3)nc2)CC1 — Vd (male Sprague-Dawley rat; 1 mg/kg): 19 L/kg
